Compound activity deposited in PubChem by Johns Hopkins Ion Channel Center.
MrgX1 ag = agonists of human MrgX1 receptor, primary screen, HEK293 cells, Fluo-4 calcium flux | Mas-related G-protein coupled receptor member X1 (Homo sapiens), Q96LB2 | hit rate 0.44% among 310,000 | AID 588627, 2011 | B-score at 10 µM | Fluo-4 calcium fluorescence, agonist mode; hits give high values;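 active means calcium response B-score plate-corrected fluorescence ratio at least 3 library SD, with starting fluorescence B-score inside 5 SD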
Target sequence (Q96LB2 whole entry, looked up): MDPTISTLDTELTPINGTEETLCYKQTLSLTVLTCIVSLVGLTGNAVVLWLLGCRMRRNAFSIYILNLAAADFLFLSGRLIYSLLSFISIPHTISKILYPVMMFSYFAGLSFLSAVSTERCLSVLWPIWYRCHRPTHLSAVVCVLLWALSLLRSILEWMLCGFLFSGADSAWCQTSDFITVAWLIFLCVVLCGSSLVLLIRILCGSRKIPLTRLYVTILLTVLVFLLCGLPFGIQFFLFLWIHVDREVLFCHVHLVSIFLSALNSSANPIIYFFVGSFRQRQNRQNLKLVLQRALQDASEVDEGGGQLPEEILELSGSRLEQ
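Test system: HEK293 cells stably expressing human MrgX1 receptor; amount: 15,000 cells per well; doses: compound delivered in addition one of three; times: overnight plating before 1 h dye loading; detection: Fluo-4 NW calcium-flux fluorescence, kinetic read; read-out basis: B-scored fluorescence response ratio; controls: positive and negative controls per plate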
RGS4 pot = RGS4 potentiators or activators, primary screen, cell-based, HEK293 M3R inducible RGS4, calcium flux | carbachol calcium flux Fluo4; hits give low values | B-score at 10 µM | hit rate 0.92% among 310,000 | AID 463111, 2010;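 active means B-score of the integrated calcium signal more than 4 SD below the library mean, with starting fluorescence not abnormally high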;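 further: negative B-score means reduced calcium response which marks RGS4 activation or potentiation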
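System: HEK293 FlpIn-TREx cells, stable M3R, doxycycline-inducible RGS4. Timing: overnight RGS4 induction, 30 min dye load 37 °C, 20 min compound RT. Also added: carbachol, ECmax concentration. Measured by: Fluo4 fluorescence kinetic imaging of calcium. Evaluation: integrated calcium ratio converted to B score.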
MrgX1 antagonist = antagonists of human MrgX1 receptor, primary screen, HEK293 cells, Fluo-4 calcium flux | Mas-related G-protein coupled receptor member X1 (Homo sapiens), Q96LB2 | BAM8-22 antagonism; hits give low values | B-score at 10 µM | hit rate 1.3% among 310,000;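 active means calcium-response B-score plate-corrected more than 3 library SD below zero, starting fluorescence within 5 deviations, no agonist response on first addition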;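 further: peak minus trough fluorescence over baseline after final BAM8-22 challenge near maximal dose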
RGS4 block = RGS4 inhibitors, primary screen, cell-based, HEK293 M3R inducible RGS4, calcium flux | Regulator of G-protein signaling 4 (Homo sapiens), P49798 | Fluo-4 calcium flux; hits give high values; triggered by carbachol at its EC20 | B-score at 10 µM | hit rate 0.45% among 310,000 | AID 463165, 2010;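 active means B-score, a plate-corrected calcium signal, over three deviations above library mean, with baseline fluorescence within five deviations of library mean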;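 further: RGS4 expression induced by doxycycline in cells with stable M3 receptor; B-score is computed from the integrated fluorescence ratio over baseline after carbachol; higher B-score means a larger calcium signal and so more RGS4 inhibition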
Target sequence (P49798 whole entry, looked up): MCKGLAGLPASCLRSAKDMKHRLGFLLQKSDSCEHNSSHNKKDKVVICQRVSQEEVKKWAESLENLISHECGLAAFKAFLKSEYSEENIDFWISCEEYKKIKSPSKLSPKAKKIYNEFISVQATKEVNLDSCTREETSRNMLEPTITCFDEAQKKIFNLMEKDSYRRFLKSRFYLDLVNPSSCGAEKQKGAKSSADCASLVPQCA
MrgX1 allo act = positive allosteric modulators of MrgX1, primary screen, HEK293 cells, Fluo-4 calcium flux; Mas-related G-protein coupled receptor member X1 (Homo sapiens), Q96LB2; AID 588675, 2011; FDSS; hits give high values; B-score at 10 µM; hit rate 0.63% among 310,000;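 active means plate-corrected calcium response at least 3 library SD above typical, normal starting fluorescence, not activating the receptor alone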;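 further: compound read alongside a low EC10 to EC30 dose of BAM8-22 agonist; peak minus trough fluorescence over baseline measured at the second addition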
MrgX1 antag conf = MrgX1 receptor antagonists, duplicate retest, confirmation, HEK293 cells, Fluo-4 calcium flux; BAM8-22 calcium flux; hits give low values; shares compounds with MrgX1 antagonist; remaining BAM8-22 calcium response % of control (hits give low values), % at 10 µM; hit rate 19% among 2,300;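 active means remaining agonist calcium response no higher than 100% minus 3 SD of agonist-only control wells, with starting fluorescence near control levels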;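 further: agonist BAM8-22 given at a near maximal EC90 to ECmax level; peak minus minimum fluorescence divided by baseline after agonist addition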
HEK293 Ca flux = nonspecific calcium signal in parental HEK293, confirmation, counter-screen for MrgX1 antagonist project, parental HEK293 cells, Fluo-4 calcium flux; shares compounds with MrgX1 antagonist; Fluo-4 calcium fluorescence, FDSS; fluorescence ratio F(max-min)/F0 at 10 µM; hit rate 2% among 4,000;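 active means duplicate-averaged calcium fluorescence ratio at least three times the standard deviation of buffer wells, a nonspecific response in parental cells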
HEK293 Ca counter = calcium response in parental HEK293 cells, primary screen, counter-screen for MrgX1 allosteric activator project, cell-based, Fluo-4 calcium flux, duplicate. shares compounds with MrgX1 antagonist. Fluo-4 fluorescence ratio; hits give high values. fluorescence ratio F(max-min)/F0 at 10 µM. hit rate 0.4% among 4,000;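 active means calcium fluorescence ratio, averaged over duplicates, at least 3 SD of the buffer-well ratio, meaning a nonspecific response in receptor-free cells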;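 further: untransfected parental HEK293 lacking MrgX1 used as counterscreen for MrgX1 allosteric activators; fluorescence change taken during the second addition on a kinetic imager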
HEK293 Ca cntr2 = calcium response in parental HEK293 cells, primary screen, counter-screen for MrgX1 agonist project, cell-based, Fluo-4 calcium flux, duplicate, agonist mode; shares compounds with MrgX1 antagonist; Fluo-4 calcium fluorescence (FDSS); hits give high values; fluorescence ratio F(max-min)/F0 at 10 µM; hit rate 8.7% among 4,000; AID 624115, 2012;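 active means calcium fluorescence ratio at least three times the spread of buffer wells, meaning a non-specific response in parental cells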
* marks the source's active call; other numbers are inactive results. Compounds with a hit are over-represented: about 3.5% of the library has one in this group of screens.

Results for Cc1cccc(CNC(=O)Cn2ccc3cc(S(=O)(=O)N4CCCC4)ccc32)c1 ?
MrgX1 ag: inactive; RGS4 pot: inactive; MrgX1 antagonist: -6.8*; RGS4 block: inactive; MrgX1 allo act: inactive; MrgX1 antag conf: inactive; HEK293 Ca flux: inactive; HEK293 Ca counter: inactive; HEK293 Ca cntr2: inactive

How did Cc1cc2ccccc2n1CCNC(=O)C1CC1 do in these assays?
MrgX1 ag: inactive; RGS4 pot: inactive; MrgX1 antagonist: -6*; RGS4 block: inactive; MrgX1 allo act: inactive; MrgX1 antag conf: inactive; HEK293 Ca flux: inactive; HEK293 Ca counter: inactive; HEK293 Ca cntr2: inactive

What do the screens show for `CC(=O)C1C(=O)c2c(cccc2[N+](=O)[O-])C1=Nc1ccccc1C` (stereo not drawn)?
MrgX1 ag: inactive; RGS4 pot: inactive; MrgX1 antagonist: inactive; RGS4 block: inactive; MrgX1 allo act: inactive

What do the screens show for `COCCCn1c(O)c(/C=C2\N=C(C#N)C(=Nc3ccc(C)cc3)O2)sc1=S`?
MrgX1 ag: inactive; RGS4 pot: inactive; MrgX1 antagonist: -11*; RGS4 block: inactive; MrgX1 allo act: inactive; MrgX1 antag conf: inactive; HEK293 Ca flux: inactive; HEK293 Ca counter: inactive; HEK293 Ca cntr2: inactive

How did Cc1ccc(NC2=NCC(=O)N2CCc2ccccc2)cc1C do in these assays?
MrgX1 ag: inactive; RGS4 pot: inactive; MrgX1 antagonist: inactive; RGS4 block: inactive; MrgX1 allo act: inactive

What do the screens show for `COc1ccc(C(O)C(CN2CCOCC2)c2ccccc2)cc1F` (stereo not drawn)?
MrgX1 ag: inactive; RGS4 pot: inactive; MrgX1 antagonist: -5.6*; RGS4 block: inactive; MrgX1 allo act: inactive; MrgX1 antag conf: inactive; HEK293 Ca flux: inactive; HEK293 Ca counter: inactive; HEK293 Ca cntr2: inactive

How did O=c1[nH][nH]c(-c2ccccc2O)c1C(C[N+](=O)[O-])c1cccc(Cl)c1 (stereo not drawn) do in these assays?
MrgX1 ag: inactive; RGS4 pot: inactive; MrgX1 antagonist: inactive; RGS4 block: inactive; MrgX1 allo act: inactive

Results for CC(=O)N1CN(Cc2ccccn2)Cc2c1sc1c2CCCC1 ?
MrgX1 ag: inactive; RGS4 pot: inactive; MrgX1 antagonist: inactive; RGS4 block: inactive; MrgX1 allo act: inactive

How did COc1cc(OC)cc(-c2nnc(SCC(=O)N(C(C)C)C(C)C)o2)c1 do in these assays?
MrgX1 ag: inactive; RGS4 pot: inactive; MrgX1 antagonist: inactive; RGS4 block: inactive; MrgX1 allo act: inactive

Results for CC(=O)N1CCN(c2ccccc2NC(=O)COc2cc(C)ccc2C(C)C)CC1 ?
MrgX1 ag: inactive; RGS4 pot: inactive; MrgX1 antagonist: inactive; RGS4 block: inactive; MrgX1 allo act: inactive

Results for COc1ccc(C(=O)COC(=O)Cc2n[nH]c(=O)c3ccccc23)c(OC)c1 ?
MrgX1 ag: inactive; RGS4 pot: inactive; MrgX1 antagonist: -8.2*; RGS4 block: inactive; MrgX1 allo act: inactive; MrgX1 antag conf: inactive; HEK293 Ca flux: inactive; HEK293 Ca counter: inactive; HEK293 Ca cntr2: inactive

How did COc1cccc(Nc2nc(NCC3CCCO3)c3ccccc3n2)c1 (stereo not drawn) do in these assays?
MrgX1 ag: inactive; RGS4 pot: inactive; MrgX1 antagonist: -6.1*; RGS4 block: inactive; MrgX1 allo act: inactive; MrgX1 antag conf: 20%*; HEK293 Ca flux: inactive; HEK293 Ca counter: inactive; HEK293 Ca cntr2: inactive

How did CN(C)c1ccc(/C=C/c2ccc3ccccc3n2)cc1 do in these assays?
MrgX1 ag: inactive; RGS4 pot: inactive; MrgX1 antagonist: -6.9*; RGS4 block: inactive; MrgX1 allo act: inactive; MrgX1 antag conf: inactive; HEK293 Ca flux: 0.55*; HEK293 Ca counter: inactive; HEK293 Ca cntr2: inactive

Results for Cc1ccccc1OCCN(C#N)c1nc(N(C)C)nc(N(C)C)n1 ?
MrgX1 ag: inactive; RGS4 pot: inactive; MrgX1 antagonist: -4.9*; RGS4 block: inactive; MrgX1 allo act: inactive; MrgX1 antag conf: inactive; HEK293 Ca flux: inactive; HEK293 Ca counter: inactive; HEK293 Ca cntr2: inactive

What do the screens show for `COc1ccc2c(=O)c(N3C(=O)c4ccccc4C3=O)c(C)oc2c1`?
MrgX1 ag: inactive; RGS4 pot: inactive; MrgX1 antagonist: -5.2*; RGS4 block: inactive; MrgX1 allo act: inactive; MrgX1 antag conf: inactive; HEK293 Ca flux: inactive; HEK293 Ca counter: inactive; HEK293 Ca cntr2: inactive

How did Cc1cc(NC(=O)CSc2nc(=O)n3cc(Cl)ccc3n2)no1 do in these assays?
MrgX1 ag: inactive; RGS4 pot: inactive; MrgX1 antagonist: -8.2*; RGS4 block: inactive; MrgX1 allo act: inactive; MrgX1 antag conf: 73%*; HEK293 Ca flux: inactive; HEK293 Ca counter: inactive; HEK293 Ca cntr2: inactive

How did COc1cccc(-c2nn(-c3ccccc3)cc2C(=O)O)c1 do in these assays?
MrgX1 ag: inactive; RGS4 pot: inactive; MrgX1 antagonist: inactive; RGS4 block: inactive; MrgX1 allo act: inactive

What do the screens show for `CCc1nc2ccccc2n1CCC(C)C`?
MrgX1 ag: inactive; RGS4 pot: inactive; MrgX1 antagonist: -6.3*; RGS4 block: inactive; MrgX1 allo act: inactive; MrgX1 antag conf: inactive; HEK293 Ca flux: inactive; HEK293 Ca counter: inactive; HEK293 Ca cntr2: inactive

What do the screens show for `CCNc1nc(OCCNC(C)=O)nc(N(C)C)n1`?
MrgX1 ag: inactive; RGS4 pot: inactive; MrgX1 antagonist: -4.8*; RGS4 block: inactive; MrgX1 allo act: inactive; MrgX1 antag conf: inactive; HEK293 Ca flux: inactive; HEK293 Ca counter: inactive; HEK293 Ca cntr2: inactive
